Results taken from ChEMBL document CHEMBL1764990, “Caffeic acid phenethyl ester inhibits PDGF-induced proliferation of vascular smooth muscle cells via activation of p38 MAPK, HIF-1α, and heme oxygenase-1” (J Nat Prod, 2011).
Active and inactive are the calls of the source.

How the values were obtained:
VSMC [1] = assay: Inhibition of PDGF-stimulated rat VSMC proliferation after 24 hrs; assay type: functional
Summary of the method: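 Quiescent rat aortic VSMCs treated with compound (1–10 μM) or vehicle, then stimulated with PDGF (20 ng/mL) for 24 h. Cells were counted; the increase in cell number in vehicle-treated cells was set to 100%.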

VSMC [2] = assay: Inhibition of PDGF-induced DNA synthesis in rat VSMC assessed as [3H]thymidine incorporation into DNA at 5 uM treated for 30 mins before 24 hrs of PDGF challenge; assay type: functional
Summary of the method: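 Quiescent rat aortic VSMCs (starved 48 h) pretreated 30 min with 5 μM compound, then stimulated with PDGF-BB (20 ng/mL). Methyl-3H-thymidine (2 μCi/mL) pulse for the last 6 h of 24 h. TCA-insoluble radioactivity measured after NaOH solubilisation.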

[3] = Cytotoxicity against rat VSMC assessed as cell viability at >25 uM after 48 hrs by trypan blue exclusion assay; assay type: cell-based; details: VSMC (vascular smooth muscle cells), read-out: Activity
Summary of the method: (§1)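 Cultured rat aortic VSMCs exposed to compound for 48 h. Viability by trypan blue exclusion, with cell morphology and detachment also noted.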

[4] = Cytotoxicity against rat VSMC assessed as morphological changes at >25 uM after 48 hrs by trypan blue exclusion assay; summary of the method: as §1
[5] = Cytotoxicity against rat VSMC assessed as detachment of the cells at >25 uM after 48 hrs by trypan blue exclusion assay; assay type: cell-based; summary of the method: as §1
[6] = Cell cycle arrest in PDGF-induced rat VSMC assessed as accumulation at G0/G1 phase at 5 uM treated for 30 mins followed by induced with PDGF for 28 hrs by propidium iodide staining by flow cytometry; assay type: functional, cell-based
Summary of the method: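 Quiescent rat aortic VSMCs pretreated 30 min with 5 μM compound, then stimulated with PDGF (20 ng/mL) for 28 h. Nuclei stained with propidium iodide; cell-cycle distribution by flow cytometry. n = 3.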

VSMC [7] = assay: Induction of cell cycle arrest in rat VSMC at G1 phase assessed as inhibition of retinoblastoma protein phosphorylation treated for 30 mins before 12 hrs of PDGF challenge by Western blot analysis; assay type: functional, cell-based
VSMC [8] = assay: Inhibition of rat VSMC proliferation at 5 uM; assay type: functional
Rattus norvegicus [9] = species: Rattus norvegicus; assay: Inhibition of TNFalpha-induced NF-kappaB binding activity in rat VSMC at 5 uM pretreated for 30 mins before 45 mins of TNFalpha stimulation by gel shift assay
Summary of the method: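 Rat aortic VSMCs in six-well plates preincubated 30 min with vehicle or compound, then treated with TNF-α (10 ng/mL). NF-κB DNA binding in nuclear extracts measured by electrophoretic mobility shift assay.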

Rattus norvegicus [10] = species: Rattus norvegicus; assay: Inhibition of NF-kappaB activation in rat VSMC at 5 uM
VSMC [11] = assay: Inhibition of p38 phosphorylation in PDGF-stimulated rat VSMC at 5 uM treated for 30 mins before 10 mins of cell stimulation by Western blot analysis; assay type: cell-based
Summary of the method: (§2)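 Quiescent rat aortic VSMCs (serum-free DMEM 24 h) pretreated 30 min with vehicle or 5 μM compound, then stimulated with PDGF (20 ng/mL) for 10 min. Total lysates analysed by Western blot for phospho-AKT, ERK, JNK, STAT3 and p38, with tubulin or actin.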

[12] = molecular target: Mitogen-activated protein kinase 1 and 3 (ERK2 and ERK1) (Rattus norvegicus) (UniProt P63086+P21708); assay: Inhibition of ERK1/2 phosphorylation in PDGF-stimulated rat VSMC at 5 uM treated for 30 mins before 10 mins of cell stimulation by Western blot analysis; summary of the method: as §2
[13] = molecular target: Mitogen-activated protein kinase 8 (Rattus norvegicus) (UniProt P49185); assay: Inhibition of JNK1/2 phosphorylation in PDGF-stimulated rat VSMC at 5 uM treated for 30 mins before 10 mins of cell stimulation by Western blot analysis; assay type: cell-based; summary of the method: as §2
VSMC [14] = assay: Inhibition of AKT phosphorylation in PDGF-stimulated rat VSMC at 5 uM treated for 30 mins before 10 mins of cell stimulation by Western blot analysis; assay type: cell-based; summary of the method: as §2
[15] = molecular target: Signal transducer and activator of transcription 3 (Rattus norvegicus) (UniProt P52631); assay: Inhibition of STAT3 phosphorylation in PDGF-stimulated rat VSMC at 5 uM treated for 30 mins before 10 mins of cell stimulation by Western blot analysis; summary of the method: as §2
VSMC [16] = assay: Inhibition of tubulin phosphorylation in PDGF-stimulated rat VSMC at 5 uM treated for 30 mins before 10 mins of cell stimulation by Western blot analysis; assay type: cell-based
Rattus norvegicus [17] = species: Rattus norvegicus; assay: Effect on p38 MAPK activation in PDGF-stimulated rat VSMC assessed as phosphorylation at 5 uM treated for 30 mins followed by stimulated with PDGF for 10 mins by immunoblot analysis
Summary of the method: (§3)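 Quiescent rat aortic VSMCs pretreated 30 min with vehicle or 5 μM compound, then stimulated with PDGF for 10 or 60 min. Total lysates immunoblotted for phospho-p38 and total p38. Three independent experiments.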

Rattus norvegicus [18] = species: Rattus norvegicus; assay: Effect on p38 MAPK activation in PDGF-stimulated rat VSMC assessed as phosphorylation at 5 uM treated for 30 mins followed by stimulated with PDGF for 60 mins by immunoblot analysis; summary of the method: as §3
VSMC [19] = assay: Antiproliferative activity against PDGF-stimulated rat VSMC assessed as inhibition of DNA synthesis at 5 uM after 24 hrs by [3H]-thymidine incorporation assay in presence of p38 kinase inhibitor SB203580; assay type: functional
Summary of the method: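 Rat aortic VSMCs starved 48 h. Treated with compound (5 μM), p38 inhibitor SB203580 (10 μM) and PDGF-BB (20 ng/mL) as indicated. Pulse-labelled with methyl-3H-thymidine (2 μCi/mL) for the final 6 h of 24 h. TCA-precipitated material was dissolved in 0.4 M NaOH and counted. n = 3, Student's t-test.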

VSMC [20] = assay: Increase in HO-1 protein expression in rat VSMC at 5 uM after 16 hrs by immunoblot analysis; assay type: functional
Summary of the method: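 Rat aortic VSMCs treated 16 h with vehicle, compound (5 μM) or cobalt protoporphyrin (10 μM). Total lysates immunoblotted for HO-1 and actin. Three independent experiments.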

VSMC [21] = assay: Antiproliferative activity against PDGF-stimulated rat VSMC transfected with HO-1 siRNA assessed as growth arrest after 24 hrs by immunoblot analysis; assay type: functional; details: in the assay text read “by cell counting” for “by immunoblot analysis”
Summary of the method: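 Rat aortic VSMCs transfected with scrambled or HO-1-specific siRNA, then starved, treated with compound and stimulated with PDGF. Cells were counted after 24 h. HO-1 knockdown was checked by immunoblot. n = 3, Student's t-test.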

VSMC [22] = assay: Decrease in basal ROS level in PDGF-stimulated rat VSMC at 5 uM pretreated with compound for 30 mins measured after upto 23 hrs of post stimulation using H2DCF by flow cytometric analysis; assay type: functional
Summary of the method: (§4)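 Quiescent rat aortic VSMCs pretreated 30 min with 5 μM compound or vehicle, then stimulated with PDGF (20 ng/mL). At set times up to 23 h, total intracellular ROS measured by flow cytometry of oxidized H2DCF (H2DCFDA probe). n = 3, ANOVA.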

VSMC [23] = assay: Decrease in intracellular ROS level in PDGF-stimulated rat VSMC at 5 uM pretreated with compound for 30 mins measured after upto 23 hrs of post stimulation using H2DCF by flow cytometric analysis; assay type: functional, cell-based; summary of the method: as §4
VSMC [24] = assay: Accumulation of HIF-1alpha in PDGF-stimulated rat VSMC at 5 uM after 4 hrs by immunoblot analysis; assay type: functional
Summary of the method: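 Primary aortic smooth muscle cells from male Sprague-Dawley rats, made quiescent in serum-free DMEM for 24 h. Pretreated with compound or vehicle, then stimulated with PDGF. After 4 h, total cell lysates were immunoblotted for HIF-1α, with actin as loading control.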

VSMC [25] = assay: Induction of HO-1 protein expression in rat VSMC at 5 uM measured after 16 hrs in presence of 10 to 100 uM of HIF-1alpha inhibitor […] treated for 15 mins by immunoblot analysis; assay type: functional
Summary of the method: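 Rat aortic VSMCs pretreated 15 min with the HIF-1α inhibitor YC-1 at graded levels (up to 100 μM), then given 5 μM compound or vehicle for 16 h. HO-1 read by immunoblot.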

VSMC [26] = assay: Inhibition of PDGF-stimulated rat VSMC proliferation; assay type: functional
VSMC [27] = assay: Induction of HO-1 protein expression in Nrf2-deficient PDGF-stimulated rat VSMC; assay type: functional

Sequence of Signal transducer and activator of transcription 3 (Rattus norvegicus) (P52631 whole entry): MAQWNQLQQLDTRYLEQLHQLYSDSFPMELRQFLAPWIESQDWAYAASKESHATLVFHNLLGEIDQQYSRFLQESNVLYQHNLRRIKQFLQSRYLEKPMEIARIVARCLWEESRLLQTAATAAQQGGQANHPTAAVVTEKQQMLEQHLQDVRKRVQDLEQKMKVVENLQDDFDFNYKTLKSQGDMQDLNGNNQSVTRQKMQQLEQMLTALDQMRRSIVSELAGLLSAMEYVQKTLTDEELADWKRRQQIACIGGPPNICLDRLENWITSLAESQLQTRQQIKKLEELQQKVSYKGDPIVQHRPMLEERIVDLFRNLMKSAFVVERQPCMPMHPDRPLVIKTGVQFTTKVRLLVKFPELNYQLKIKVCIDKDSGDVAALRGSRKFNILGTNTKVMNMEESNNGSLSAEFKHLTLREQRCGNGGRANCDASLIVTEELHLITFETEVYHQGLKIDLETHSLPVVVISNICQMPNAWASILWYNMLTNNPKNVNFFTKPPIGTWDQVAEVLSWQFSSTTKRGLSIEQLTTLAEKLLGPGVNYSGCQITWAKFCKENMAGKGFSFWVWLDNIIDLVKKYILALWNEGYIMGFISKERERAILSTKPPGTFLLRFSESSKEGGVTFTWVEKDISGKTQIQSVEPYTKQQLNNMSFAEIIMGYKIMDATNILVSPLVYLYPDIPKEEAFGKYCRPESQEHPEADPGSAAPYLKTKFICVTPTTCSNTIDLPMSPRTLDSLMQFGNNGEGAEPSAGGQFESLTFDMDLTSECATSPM
Sequence of Mitogen-activated protein kinase 1 and 3 (ERK2 and ERK1) (Rattus norvegicus) (P21708 whole entry, looked up): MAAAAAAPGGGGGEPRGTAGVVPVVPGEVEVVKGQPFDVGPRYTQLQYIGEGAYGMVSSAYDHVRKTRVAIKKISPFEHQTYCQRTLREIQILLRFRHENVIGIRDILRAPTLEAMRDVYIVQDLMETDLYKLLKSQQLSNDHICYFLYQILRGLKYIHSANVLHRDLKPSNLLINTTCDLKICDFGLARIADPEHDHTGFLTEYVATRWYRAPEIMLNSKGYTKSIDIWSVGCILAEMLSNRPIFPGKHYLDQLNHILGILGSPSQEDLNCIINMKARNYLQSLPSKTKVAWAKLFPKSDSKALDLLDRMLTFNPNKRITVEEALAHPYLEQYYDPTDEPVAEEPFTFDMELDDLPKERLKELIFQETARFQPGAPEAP
Sequence of Mitogen-activated protein kinase 1 and 3 (ERK2 and ERK1) (Rattus norvegicus) (P63086 whole entry, looked up): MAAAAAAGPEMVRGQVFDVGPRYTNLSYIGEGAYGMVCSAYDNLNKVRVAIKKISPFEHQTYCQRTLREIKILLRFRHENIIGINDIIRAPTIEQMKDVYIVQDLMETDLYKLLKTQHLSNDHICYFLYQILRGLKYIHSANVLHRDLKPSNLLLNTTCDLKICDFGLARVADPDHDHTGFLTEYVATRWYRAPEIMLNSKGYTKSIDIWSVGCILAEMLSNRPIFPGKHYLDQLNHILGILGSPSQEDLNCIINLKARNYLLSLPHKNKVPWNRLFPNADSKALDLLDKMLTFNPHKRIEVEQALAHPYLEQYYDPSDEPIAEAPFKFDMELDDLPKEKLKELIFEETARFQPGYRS
Sequence of Mitogen-activated protein kinase 8 (Rattus norvegicus) (P49185 whole entry): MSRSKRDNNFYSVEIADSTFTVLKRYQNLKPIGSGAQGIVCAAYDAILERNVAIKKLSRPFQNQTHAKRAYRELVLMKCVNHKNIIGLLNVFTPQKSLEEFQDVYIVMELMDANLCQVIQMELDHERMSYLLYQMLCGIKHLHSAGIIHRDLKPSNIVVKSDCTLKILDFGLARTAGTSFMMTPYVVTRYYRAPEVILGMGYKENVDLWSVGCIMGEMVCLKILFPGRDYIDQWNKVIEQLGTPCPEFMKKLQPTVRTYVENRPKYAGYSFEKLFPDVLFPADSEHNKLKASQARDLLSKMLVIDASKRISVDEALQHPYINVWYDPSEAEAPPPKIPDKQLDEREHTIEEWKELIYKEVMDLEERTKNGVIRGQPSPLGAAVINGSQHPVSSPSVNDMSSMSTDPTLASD

O=C(/C=C/c1ccc(O)c(O)c1)OCCc1ccccc1 [CAFFEIC ACID PHENETHYL ESTER]
65%: viability at 48 h [3]
Toxic: Activity [4] | Activity [5]
active: inhibition (VSMC [1]) Dose-dependent effect | Activity (VSMC [2]) | Activity [6] | inhibition (VSMC [7]) | Activity (VSMC [8]) | Activity (Rattus norvegicus [17]) | Activity (Rattus norvegicus [18]) | Activity (VSMC [20]) | Activity (VSMC [22]) | Activity (VSMC [23]) | Activity (VSMC [24]) | inhibition (VSMC [26]) Dose-dependent effect | Activity (VSMC [27])
inactive: Activity (Rattus norvegicus [9]) | Activity (Rattus norvegicus [10]) | Activity (VSMC [11]) | Activity [12] | Activity [13] | Activity (VSMC [14]) | Activity [15] | Activity (VSMC [16]) | inhibition (VSMC [19]) | growth inhibition (GI) (VSMC [21]) | Activity (VSMC [25])
